The sample as a whole holds a higher share of hits than the screen did.
TLR9-MyD88 inh: inhibitors of TLR9-MyD88 association in cells, primary screen, cell-based, CHO, BLA complementation, fluorescence | AID 504734, 2011 | 340,000 compounds, 0.21% hits | Toll-like receptor 9 (Homo sapiens) + Myeloid differentiation primary response protein … | CCF4 FRET ratio | inhibition, % at 4.98 µM;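 active = inhibition above the mean over all tested compounds plus 3 SD, cut at about 21% in these data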
CHOP UPR activ: activators of apoptotic CHOP UPR arm, primary screen, cell-based, CHO-CHOP luciferase reporter, luminescence, uHTS. UPR activation; percent of tunicamycin response over DMSO baseline. activation, % at 10 µM. 330,000 compounds, 0.34% hits;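 active = at 10 µM dose, activation of 40% or more, normalized to positive control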
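measured by = luciferase luminescence | assay system = CHO-CHOP cells, stable luciferase reporter of PERK-eIF2a-CHOP signalling | amount = 500 reporter cells seeded per well | timing = 6 h compound exposure at 37 °C after overnight seeding | controls = positive tunicamycin 10 µg/mL, negative DMSO alone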
TLR4-MyD88 BLA: inhibitors of TLR4-MyD88 association in cells, primary screen, cell-based, HeLa CL3-4, BLA complementation, FRET ratio | HeLa CL3-4 TLR4/MyD88 BLA complementation | 200,000 compounds, 0.18% hits | inhibition, % at 8.4 µM; in the data active = inhibition above about 25%
CHOP inhibitor: inhibitors of CHOP promoter induction, primary screen, cell-based, unfolded protein response, luciferase reporter; CHO-K1 CHOP-promoter luciferase, tunicamycin-induced, 15-18 h; inhibition, % at 10 µM; 220,000 compounds, 3.8% hits;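 active = compounds that reduced the stress-induced luciferase reporter signal by more than about 70% of percent inhibition, limit read from the data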
NOD2-RIPK2 inh: NOD2-RIPK2 binding disruptors in cells, primary screen, fluorescence, CHO cells, BLA complementation; CCF4 ratio; Receptor-interacting serine/threonine-protein kinase 2 (Homo sapiens), O43353; inhibition, % at 4.98 µM; 360,000 compounds, 0.38% hits; in the data active = inhibition above about 21%
UPR XBP1 act: activators of adaptive XBP1 UPR arm, primary screen, cell-based, CHO-XBP1 luciferase reporter, luminescence, uHTS. 330,000 compounds, 0.33% hits. IRE1-XBP1 UPR activation; percent of tunicamycin response, DMSO as zero. AID 463104, 2010. activation, % at 20 µM;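 active = versus positive control, 20 µM dose yields 30% or more activation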
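Material: CHO cell line with stable XBP1 luciferase reporter; schedule: 16-18 h cell attachment at 37 °C, then 6 h compound exposure; signal: glow luminescence from Steady-Glo reagent; medium: serum-containing F12 medium, 10% FBS; benchmarks: tunicamycin 10 µg/mL and vehicle-only wells; read-out: percent activation relative to tunicamycin reference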
A number is an active result; i = inactive; nt = no result given.

SMILES	TLR9-MyD88 inh	CHOP UPR activ	TLR4-MyD88 BLA	CHOP inhibitor	NOD2-RIPK2 inh	UPR XBP1 act
CCC(CC)C(=O)Nc1cc(C)c2c(=O)oc3ccccc3c2n1	i	i	nt	79	i	i
CC(=O)N1CCOc2ccc(S(=O)(=O)N3CCC(C(=O)NCc4ccccc4)CC3)cc21	i	i	nt	nt	i	i
Cc1ccc(NC(=O)c2csc(-c3ccccc3)c2C)cc1	i	nt	i	100	i	nt
CCOC(=O)c1ccc(NC(=O)CCc2nc(-c3ccccc3Cl)no2)cc1	i	i	i	81	i	i
CC1CCN(C(=O)Cn2c(=O)n(CCc3ccccc3)c(=O)c3ccccc32)CC1	i	i	i	88.1	i	i
Cc1ccc(NC(=O)C2SC(=Nc3ccccc3)C(C(=O)Nc3ccc(Cl)cc3)=C2N)cc1 (stereo not drawn)	i	nt	i	i	i	nt
CCCCNc1oc(-c2ccc(OC)cc2)nc1S(=O)(=O)c1ccccc1	i	i	i	72	i	i
COc1ccc(/C=C/C(=O)OCC(=O)Nc2ccc3[nH]c(=O)[nH]c3c2)cc1OC	i	i	nt	nt	i	i
Cc1csc(NC(=O)CSc2nnc(C)s2)n1	i	i	i	i	i	i
Cc1ccc(NS(=O)(=O)c2ccc(NC(=O)C(C)Sc3ccc(Cl)cc3)cc2)c(C)c1 (stereo not drawn)	i	i	i	83	i	i
COc1ccc(OC)c(NC(=O)C2(C)CCN2Cc2ccccc2Cl)c1 (stereo not drawn)	nt	nt	nt	nt	i	nt
Cc1ccc(C)c(NC(=S)NC(NC(=O)Cc2cccc3ccccc23)C(Cl)(Cl)Cl)c1 (stereo not drawn)	i	52	i	79	i	47
O=C(O)COCC(=O)Nc1ccc(-n2cnnn2)cc1	i	i	i	i	i	i
COc1ccc(CN(C)CC(=O)Nc2ccc(Cl)cc2C(F)(F)F)c(OC)c1	i	i	i	i	i	i
O=C(CN1C(=O)c2ccccc2C1=O)NCc1ccccn1	i	i	i	i	i	i
CCn1c(C)cc(/C=C2\NC(=O)N(CC(=O)Nc3cccc(C)c3)C2=O)c1C	i	i	i	80.8	i	i
Oc1ccc(N=Nc2c(O)ccc3ccccc23)cc1	i	i	i	92	i	i
CCOC(=O)/C(=C/c1ccc(OC(F)F)cc1)C1=Nn2c(nnc2-c2ccc(Cl)cc2)SC1	i	nt	nt	nt	i	nt
Cc1nn(-c2ccccc2)c(Cl)c1/C=C1\N=C(c2ccccc2)OC1=O	nt	nt	i	nt	nt	nt
Cc1csc(SCC(=O)Nc2nc3ccccc3s2)n1	i	i	i	i	i	i
O=c1c2ccccc2sn1-c1cccc(Cl)c1	i	nt	nt	nt	i	nt
Cn1cc(CNC(=O)c2cc(-c3ccccc3)nc3ccc(Br)cc23)cn1	i	i	i	i	i	i
Cc1ccc(C)c(S(=O)(=O)N/N=C/c2cccnc2)c1	i	i	i	72	i	i
Fc1ccccc1CNc1ncnc2sccc12	i	i	nt	nt	i	i
CN(CCC#N)C(=O)COC(=O)c1ccc2c(c1)C(=O)N(C1CCCCC1)C2=O	i	i	nt	nt	i	i
SMILES	TLR9-MyD88 inh	CHOP UPR activ	TLR4-MyD88 BLA	CHOP inhibitor	NOD2-RIPK2 inh	UPR XBP1 act
CN(C)CCCOc1nc2c(c(=O)n(C)c(=O)n2C)n1C	i	i	i	i	i	i
CC1CCCCN1c1nc(-c2ccncc2)nc2ccccc12 (stereo not drawn)	i	i	i	76.5	i	i
Cn1c(C(C#N)C(=O)c2ccco2)nc2ccccc21 (stereo not drawn)	i	i	i	i	i	i
COc1ccc(-n2nnnc2SCc2nc3ccccc3s2)cc1	i	i	i	82.1	i	i
CCOC(=O)c1cc(C(=O)NN)c(C)nc1C	i	i	i	i	i	i
O=c1c2ccccc2sn1-c1ccc(S(=O)(=O)N2CCCC2)cc1	i	i	i	87	i	i
NS(=O)(=O)c1ccc(N=Nc2c(O)ccc3ccccc23)cc1	i	i	i	74	i	i
COc1cc(/C=N/NS(=O)(=O)c2ccc3ccccc3c2)ccc1OCc1ccc(C(=O)O)cc1	i	i	nt	i	i	i
NC(Cc1ccccc1)C(=O)N1CCCCC1 (stereo not drawn)	i	i	nt	nt	i	i
CCOc1ccccc1Nc1nc(-c2sc(NC(=O)c3cccc(Cl)c3)nc2C)cs1	i	i	i	76	i	i
O=c1cc(NCc2ccco2)[nH]c(=O)n1-c1ccc(Br)cc1	i	i	i	82	i	i
Cc1cc(C)c2nc(NC(=O)[C@@H](NC(=O)c3cccc(S(=O)(=O)N4CCOCC4)c3)C(C)C)sc2c1	i	i	i	93	i	i
C/C(=N\NC(=O)c1n[nH]c2c1CCC2)c1cccs1	i	i	nt	86	i	i
COc1ccc(/C=N/Nc2ccc(C(F)(F)F)cc2[N+](=O)[O-])cc1O	i	i	i	76	i	i
O=C(O)c1cccc2c1C(=O)c1ccc(-c3ccc(OC(F)(F)F)cc3)cc1S2(=O)=O	i	i	nt	nt	i	i
COc1cccc(N=c2oc3ccc(OC)cc3cc2-c2nc3ccccc3[nH]2)c1	i	i	i	i	i	i
Cn1ccnc1/C(=N\NC(=O)c1ccccc1)c1cccc([N+](=O)[O-])c1	i	i	i	i	i	i
Cc1ccc(SCc2cc(=O)[nH]c(N3CCN(Cc4ccccc4)CC3)n2)cc1	i	i	i	90	i	i
CC(C)N1CCc2c(sc(NC(=O)c3ccc([N+](=O)[O-])o3)c2C(N)=O)C1	i	i	nt	nt	i	i
CCc1cccc2c1NC(=O)C21N2CCCC2C(C(=O)c2ccc3ccccc3c2)C12C(=O)Nc1ccccc12 (stereo not drawn)	i	i	i	i	i	i
CCOC(=O)C(=CNc1ccc2c(c1)nnn2-c1ccc(Cl)cc1)C(=O)OCC	i	i	i	79	i	i
COc1ccc(C2/C=C\CN(C(=O)Nc3ccccc3)CC(=O)N2Cc2ccc(F)cc2)cc1 (stereo not drawn)	i	i	nt	i	i	i
CCN(CC)c1ccc(NC(=O)c2cnccn2)cc1S(=O)(=O)Nc1ccc(OC)cc1	i	i	i	i	i	i
CC(=O)Nc1sc2c(c1CN1CCN(c3ccc(F)cc3)CC1)CCCC2	i	i	i	79	i	i
COc1cc(NC(=O)c2sc(C)nc2C)c(OC)cc1NC(=O)c1ccccc1	i	i	nt	nt	i	i
Cc1ccc2c(c1)c1nnc(SCC(=O)Nc3ccc(N(C)C)cc3)nc1n2CC(=O)O	i	i	nt	nt	i	i
Cn1c(/C=N/NC(=O)c2ccccc2Br)nc2ccccc21	i	i	i	83.9	i	i

Compound activity: PubChem BioAssay, several laboratories
